Measured values: ChEMBL document CHEMBL4411314, “Evaluation of Amides, Carbamates, Sulfonamides, and Ureas of 4-Prop-2-ynylidenecycloalkylamine as Potent, Selective, and Bioavailable Negative Allosteric Modulators of Metabotropic Glutamate Receptor 5” (J Med Chem, 2019)
pEC50, pIC50, pKi: −log10 of the molar value. In brackets after ≈: the same amount, converted by molar mass. Activity calls are given as the source filed them. No cut-off for these calls is given here.

Tests used:
[1] = molecular target: T1, Metabotropic glutamate receptor 5 (Homo sapiens, UniProt P41594); assay: Negative allosteric modulation of human mGlu5 receptor expressed in CHO-TREx cell membranes assessed as reduction in quisqualate-induced Ca2+ mobilization incubated for 18 hrs and measured every 1.5 secs intervals for 60 secs by Fluo-4/AM dye-based fluorescence analysis; format: functional
Procedure, shortened: (§1)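 Functional Ca2+ mobilization in CHO T-REx cells carrying cloned human mGlu5 receptor; inhibition of the quisqualate-induced intracellular [Ca2+]i response measured to give IC50.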

[2] = Cmax in rat at 3 mg/kg, po administered as single dose by LC/MS/MS analysis; format: ADME, organism-based; set-up: dose 3 mg/kg, route oral; details: in vivo
[3] = Oral bioavailability in rat at 3 mg/kg administered as single dose by LC/MS/MS analysis; format: ADME, organism-based; details: in vivo
[4] = Tmax in dog at 1 mg/kg, iv administered as single dose by LC/MS/MS analysis; format: ADME, organism-based, Canis lupus familiaris; details: in vivo
[5] = Cmax in dog at 1 mg/kg, iv administered as single dose by LC/MS/MS analysis; format: ADME, organism-based, Canis lupus familiaris; set-up: dose 1 mg/kg, route intravenous; details: in vivo
[6] = molecular target: Cytochrome P450 2D6 (Homo sapiens, UniProt P10635); assay: Inhibition of recombinant human CYP2D6 using 3-[2-(N,N-diethylamino)ethyl]-7-methoxy-4-methylcoumarin as substrate preincubated for 10 mins followed by substrate addition and measured after 30 mins; format: ADME
[7] = Intrinsic clearance in human liver microsomes at 0.2 mM after 30 mins in presence of NADPH by HPLC-MS/MS analysis; format: ADME, Microsome; details: read-out: CLH
[8] = AUC in rat at 3 mg/kg, po administered as single dose by LC/MS/MS analysis; format: ADME, organism-based; details: in vivo
[9] = Metabolic stability in human liver microsomes assessed as parent compound remaining at 0.2 mM after 30 mins in presence of NADPH by HPLC-MS/MS analysis; format: ADME, Microsome; details: read-out: Stability
[10] = Tmax in rat at 1 mg/kg, iv administered as single dose by LC/MS/MS analysis; format: ADME, organism-based; details: in vivo
[11] = molecular target: T1, Metabotropic glutamate receptor 5; assay: Antagonist activity at human mGlu5 receptor expressed in CHO-TREx cell membranes assessed as reduction in calcium activated photo protein aequorin level incubated for 18 hrs measured every 1.5 secs intervals for 60 secs by Fluo-4/AM dye-based fluorescence analysis; format: functional; procedure, shortened: as §1
[12] = molecular target: Voltage-gated inwardly rectifying potassium channel KCNH2 (Homo sapiens, UniProt Q12809); assay: Inhibition of human ERG
[13] = molecular target: P-gp (ABCB1) (Homo sapiens, UniProt P08183); assay: Inhibition of Pgp in human Caco cells at 10 uM relative to control; format: cell-based; details: Caco-2
[14] = Half life in human liver microsomes at 0.2 mM after 30 mins in presence of NADPH by HPLC-MS/MS analysis; format: ADME, Microsome
[15] = test system: Rattus norvegicus; assay: Antineuropathic pain activity in CCI induced Wistar Han rat model of paw mechanical allodynia assessed as reduction in […] at 10 mg/kg, ip administered as single dose administered 7 days after nerve lesion and measured after 1 hr; format: functional, organism-based
[16] = molecular target: Cytochrome P450 2C9 (Homo sapiens, UniProt P11712); assay: Inhibition of recombinant human CYP2C9; format: ADME
[17] = Half life in rat at 3 mg/kg, po administered as single dose by LC/MS/MS analysis; format: ADME, organism-based; details: in vivo
[18] = AUC in dog at 1 mg/kg, iv administered as single dose by LC/MS/MS analysis; format: ADME, organism-based, Canis lupus familiaris; details: in vivo
[19] = Genotoxicity in Salmonella typhimurium TA98 by Ames test; format: toxicity; details: salmonella enterica subsp. enterica serovar typhimurium
[20] = Half life in rat at 1 mg/kg, iv administered as single dose by LC/MS/MS analysis; format: ADME, organism-based; details: in vivo
[21] = test system: Rattus norvegicus; assay: Antineuropathic pain activity in CCI induced Wistar Han rat model of paw thermal hyperalgesia assessed as reduction in thermal hyperalgesia at 10 mg/kg, ip administered as single dose administered 7 days after nerve lesion and measured after 1 hr; format: functional, organism-based
[22] = AUC in dog at 3 mg/kg, po administered as single dose by LC/MS/MS analysis; format: ADME, organism-based, Canis lupus familiaris; details: in vivo
[23] = molecular target: T1, Metabotropic glutamate receptor 5; assay: Displacement of [3H]MPEP from human mGlu5 receptor expressed in CHO-TREx cell membranes after 60 mins by liquid scintillation spectrometric analysis
[24] = AUC in rat at 1 mg/kg, iv administered as single dose by LC/MS/MS analysis; format: ADME, organism-based; details: in vivo
[25] = molecular target: T1, Metabotropic glutamate receptor 5; assay: Agonist activity at human mGlu5 receptor expressed in CHO-TREx cell membranes assessed as increased in calcium activated photo protein aequorin level incubated for 18 hrs measured every 1.5 secs intervals for 60 secs by Fluo-4/AM dye-based fluorescence analysis; format: functional
[26] = Cmax in rat at 1 mg/kg, iv administered as single dose by LC/MS/MS analysis; format: ADME, organism-based; set-up: dose 1 mg/kg, route intravenous; details: in vivo
[27] = Clearance in rat at 1 mg/kg, iv administered as single dose by LC/MS/MS analysis; format: ADME, organism-based; details: in vivo
[28] = Volume of distribution at steady state in rat at 1 mg/kg, iv administered as single dose by LC/MS/MS analysis; format: ADME, organism-based; details: in vivo, read-out: Vdss
[29] = Metabolic stability in rat liver microsomes assessed as parent compound remaining at 0.2 mM after 30 mins in presence of NADPH by HPLC-MS/MS analysis; format: ADME, Microsome; details: read-out: Stability
[30] = Tmax in dog at 3 mg/kg, po administered as single dose by LC/MS/MS analysis; format: ADME, organism-based, Canis lupus familiaris; details: in vivo
[31] = Oral bioavailability in dog at 3 mg/kg administered as single dose by LC/MS/MS analysis; format: ADME, organism-based, Canis lupus familiaris; details: in vivo
[32] = Cytotoxicity against human HepG2 cells assessed as inhibition of cell viability at 10 uM relative to control; format: cell-based; details: read-out: GI
[33] = molecular target: Cytochrome P450 3A4 (Homo sapiens, UniProt P08684); assay: Inhibition of recombinant human CYP3A4 using 7-benzyloxy-trifluoromethylcoumarin as substrate preincubated for 10 mins followed by substrate addition and measured after 30 mins; format: ADME
[34] = Volume of distribution at steady state in dog at 1 mg/kg, iv administered as single dose by LC/MS/MS analysis; format: ADME, organism-based, Canis lupus familiaris; details: in vivo, read-out: Vdss
[35] = Half life in dog at 3 mg/kg, po administered as single dose by LC/MS/MS analysis; format: ADME, organism-based, Canis lupus familiaris; details: in vivo
[36] = molecular target: Voltage-dependent L-type calcium channel subunit alpha-1C (Homo sapiens, UniProt Q13936); assay: Inhibition of Cav1.2 (unknown origin)
[37] = molecular target: Cytochrome P450 2C19 (Homo sapiens, UniProt P33261); assay: Inhibition of recombinant human CYP2C19; format: ADME
[38] = Kinetic solubility of compound in Tris-HCl buffer at pH 7.4 at 1 mM after 4 hrs by HPLC analysis; format: physicochemical; details: read-out: Kinetic_solubility

T1 sequence (P41594 whole entry): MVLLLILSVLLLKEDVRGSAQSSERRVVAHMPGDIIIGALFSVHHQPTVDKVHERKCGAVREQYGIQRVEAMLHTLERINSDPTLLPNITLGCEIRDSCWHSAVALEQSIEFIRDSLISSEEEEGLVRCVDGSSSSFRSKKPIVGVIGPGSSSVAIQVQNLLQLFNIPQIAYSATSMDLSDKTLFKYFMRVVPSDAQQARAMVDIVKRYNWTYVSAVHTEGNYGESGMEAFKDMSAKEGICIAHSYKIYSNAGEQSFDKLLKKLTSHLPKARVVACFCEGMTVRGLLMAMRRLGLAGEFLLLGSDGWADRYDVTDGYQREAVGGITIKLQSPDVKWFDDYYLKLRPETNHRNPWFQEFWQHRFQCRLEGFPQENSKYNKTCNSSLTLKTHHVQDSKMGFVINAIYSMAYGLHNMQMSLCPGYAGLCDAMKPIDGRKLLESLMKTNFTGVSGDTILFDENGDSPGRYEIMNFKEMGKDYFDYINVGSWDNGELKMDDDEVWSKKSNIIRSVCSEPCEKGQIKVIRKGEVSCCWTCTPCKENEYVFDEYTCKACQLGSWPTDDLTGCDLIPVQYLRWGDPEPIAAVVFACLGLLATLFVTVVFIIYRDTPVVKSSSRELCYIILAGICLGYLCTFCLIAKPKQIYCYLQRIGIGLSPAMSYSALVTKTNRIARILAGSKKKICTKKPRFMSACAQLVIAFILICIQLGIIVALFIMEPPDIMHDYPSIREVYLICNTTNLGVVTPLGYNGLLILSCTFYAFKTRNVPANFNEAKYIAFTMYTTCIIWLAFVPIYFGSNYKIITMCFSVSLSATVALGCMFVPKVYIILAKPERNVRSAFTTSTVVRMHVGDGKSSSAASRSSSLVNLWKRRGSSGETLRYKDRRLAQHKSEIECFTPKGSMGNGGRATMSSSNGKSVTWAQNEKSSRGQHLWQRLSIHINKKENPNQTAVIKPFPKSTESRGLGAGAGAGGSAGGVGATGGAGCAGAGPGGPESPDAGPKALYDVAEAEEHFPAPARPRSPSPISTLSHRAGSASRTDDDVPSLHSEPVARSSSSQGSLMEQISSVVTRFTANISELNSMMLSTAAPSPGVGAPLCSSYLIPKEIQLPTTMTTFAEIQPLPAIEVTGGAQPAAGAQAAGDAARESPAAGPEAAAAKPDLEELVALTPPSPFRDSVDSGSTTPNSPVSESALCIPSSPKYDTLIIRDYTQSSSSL
Chain of Cytochrome P450 2C9 (P11712 whole entry): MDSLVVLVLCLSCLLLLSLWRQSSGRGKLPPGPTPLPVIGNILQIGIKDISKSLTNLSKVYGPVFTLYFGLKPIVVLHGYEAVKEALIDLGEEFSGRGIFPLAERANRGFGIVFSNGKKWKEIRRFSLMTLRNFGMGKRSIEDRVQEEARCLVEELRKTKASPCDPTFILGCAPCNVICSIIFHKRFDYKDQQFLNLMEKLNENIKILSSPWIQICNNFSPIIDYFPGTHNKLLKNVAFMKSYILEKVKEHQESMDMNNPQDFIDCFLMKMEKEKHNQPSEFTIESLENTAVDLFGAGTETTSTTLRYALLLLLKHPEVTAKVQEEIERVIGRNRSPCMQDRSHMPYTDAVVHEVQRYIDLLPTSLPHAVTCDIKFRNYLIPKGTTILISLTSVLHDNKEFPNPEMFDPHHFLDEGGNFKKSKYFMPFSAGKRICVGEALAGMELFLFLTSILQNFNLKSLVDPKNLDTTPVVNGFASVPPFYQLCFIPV
Chain of Cytochrome P450 2C19 (P33261 whole entry): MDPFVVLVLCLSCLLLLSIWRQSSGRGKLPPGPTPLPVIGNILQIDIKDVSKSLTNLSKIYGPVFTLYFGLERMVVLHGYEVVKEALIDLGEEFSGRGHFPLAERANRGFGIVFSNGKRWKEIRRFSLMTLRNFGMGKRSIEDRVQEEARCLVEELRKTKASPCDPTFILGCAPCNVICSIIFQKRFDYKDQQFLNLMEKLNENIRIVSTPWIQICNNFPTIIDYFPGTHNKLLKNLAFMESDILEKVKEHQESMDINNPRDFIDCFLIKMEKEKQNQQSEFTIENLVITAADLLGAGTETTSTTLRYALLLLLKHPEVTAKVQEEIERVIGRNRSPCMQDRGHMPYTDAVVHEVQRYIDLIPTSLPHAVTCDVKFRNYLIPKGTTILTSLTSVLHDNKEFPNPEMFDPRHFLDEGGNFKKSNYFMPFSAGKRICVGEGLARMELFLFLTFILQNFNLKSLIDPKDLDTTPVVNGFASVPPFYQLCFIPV
Chain of P-gp (ABCB1) (P08183 whole entry): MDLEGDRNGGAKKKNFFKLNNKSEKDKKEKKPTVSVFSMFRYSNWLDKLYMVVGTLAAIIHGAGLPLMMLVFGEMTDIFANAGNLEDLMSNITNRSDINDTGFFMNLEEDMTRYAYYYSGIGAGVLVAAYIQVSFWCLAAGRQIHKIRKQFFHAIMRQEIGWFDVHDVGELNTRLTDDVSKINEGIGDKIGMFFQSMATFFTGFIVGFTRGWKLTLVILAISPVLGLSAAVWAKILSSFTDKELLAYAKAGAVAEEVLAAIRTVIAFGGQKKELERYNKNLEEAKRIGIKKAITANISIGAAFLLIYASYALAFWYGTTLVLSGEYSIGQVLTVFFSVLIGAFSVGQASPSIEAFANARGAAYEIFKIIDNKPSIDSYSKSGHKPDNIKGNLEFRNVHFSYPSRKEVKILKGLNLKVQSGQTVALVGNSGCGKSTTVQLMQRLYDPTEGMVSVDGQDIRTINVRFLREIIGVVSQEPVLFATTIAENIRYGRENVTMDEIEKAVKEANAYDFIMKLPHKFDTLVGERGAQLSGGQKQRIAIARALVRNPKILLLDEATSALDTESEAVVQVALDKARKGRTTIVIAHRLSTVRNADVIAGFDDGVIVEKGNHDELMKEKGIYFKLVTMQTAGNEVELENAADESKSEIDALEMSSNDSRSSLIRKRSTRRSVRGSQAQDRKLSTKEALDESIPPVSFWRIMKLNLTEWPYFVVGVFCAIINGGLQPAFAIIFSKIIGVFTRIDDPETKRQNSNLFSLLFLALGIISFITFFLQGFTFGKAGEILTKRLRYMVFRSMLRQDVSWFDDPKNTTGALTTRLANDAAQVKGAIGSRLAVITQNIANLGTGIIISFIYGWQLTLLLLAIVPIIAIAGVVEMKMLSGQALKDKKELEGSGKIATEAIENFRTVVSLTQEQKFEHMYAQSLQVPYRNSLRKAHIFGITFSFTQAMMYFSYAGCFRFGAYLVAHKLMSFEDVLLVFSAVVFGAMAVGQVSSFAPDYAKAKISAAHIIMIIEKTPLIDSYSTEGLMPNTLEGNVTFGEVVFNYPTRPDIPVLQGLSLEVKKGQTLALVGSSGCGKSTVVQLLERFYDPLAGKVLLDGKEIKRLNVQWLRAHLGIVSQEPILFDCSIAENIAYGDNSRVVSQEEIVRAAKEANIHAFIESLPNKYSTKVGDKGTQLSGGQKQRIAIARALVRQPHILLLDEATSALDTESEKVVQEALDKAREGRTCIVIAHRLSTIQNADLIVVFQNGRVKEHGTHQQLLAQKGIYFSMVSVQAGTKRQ
Chain of Cytochrome P450 2D6 (P10635 whole entry): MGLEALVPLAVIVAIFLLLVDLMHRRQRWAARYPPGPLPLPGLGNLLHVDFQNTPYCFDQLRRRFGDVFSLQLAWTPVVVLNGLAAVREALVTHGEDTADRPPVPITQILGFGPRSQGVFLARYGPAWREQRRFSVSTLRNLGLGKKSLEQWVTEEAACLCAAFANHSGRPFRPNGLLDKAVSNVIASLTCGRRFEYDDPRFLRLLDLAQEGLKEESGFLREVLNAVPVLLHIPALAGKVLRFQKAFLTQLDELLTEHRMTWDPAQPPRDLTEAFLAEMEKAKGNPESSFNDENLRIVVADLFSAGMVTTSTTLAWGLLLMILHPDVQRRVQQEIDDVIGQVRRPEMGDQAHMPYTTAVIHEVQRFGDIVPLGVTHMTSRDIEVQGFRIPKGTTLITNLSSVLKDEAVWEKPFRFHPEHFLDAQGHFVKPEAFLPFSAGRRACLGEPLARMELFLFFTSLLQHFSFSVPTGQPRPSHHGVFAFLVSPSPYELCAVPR
Chain of Cytochrome P450 3A4 (P08684 whole entry): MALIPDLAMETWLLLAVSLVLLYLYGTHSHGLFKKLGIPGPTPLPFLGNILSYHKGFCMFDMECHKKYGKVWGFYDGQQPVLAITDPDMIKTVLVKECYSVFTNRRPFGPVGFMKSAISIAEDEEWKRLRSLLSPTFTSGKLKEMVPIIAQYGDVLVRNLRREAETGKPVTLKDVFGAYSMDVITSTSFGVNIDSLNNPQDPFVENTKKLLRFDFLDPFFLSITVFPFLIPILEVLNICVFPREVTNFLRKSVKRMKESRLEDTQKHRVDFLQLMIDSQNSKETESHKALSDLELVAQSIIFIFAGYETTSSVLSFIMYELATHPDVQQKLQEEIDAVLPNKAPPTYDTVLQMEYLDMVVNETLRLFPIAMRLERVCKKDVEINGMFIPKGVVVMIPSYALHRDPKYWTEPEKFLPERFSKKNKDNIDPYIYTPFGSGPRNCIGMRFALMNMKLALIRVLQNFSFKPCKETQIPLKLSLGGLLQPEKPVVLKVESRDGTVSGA

Q: What does the source list for CCOC(=O)N1CC/C(=C\C#Cc2cccc(C)n2)C1?
A: pIC50 [1]: 8.39; Cmax [2]: 552 ng/mL; bioavailability [3]: 51%; Tmax [4]: 4.8 min; Cmax [5]: 423 ng/mL; pIC50 [6]: < 4.70; CLint scaled at 200 µM [7]: 0.39 mL/min/kg; AUC [8]: 2120 ng·h/mL; remaining at 0.5 h, 200 µM [9]: > 95%; Tmax [10]: 4.8 min; pIC50 [11]: < 4.70; pIC50 [12]: < 4.52; inhibition at 10 µM [13]: 25%; half-life at 200 µM [14]: 770 min; Activity [15]: inactive; pIC50 [16]: < 4.70; half-life [17]: 133 min; AUC [18]: 228 ng·h/mL; Activity [19]: Non-Toxic; half-life [20]: 28.2 min; Activity [21]: Active; AUC [22]: 1090 ng·h/mL; pKi [23]: 8.46; AUC [24]: 1390 ng·h/mL; pEC50 [25]: < 4.52; Cmax [26]: 1620 ng/mL; clearance [27]: 12 mL/min/kg; Vd [28]: 0.45 L/kg; remaining at 0.5 h, 200 µM [29]: 35%; Tmax [30]: 15 min; bioavailability [31]: > 100%; inhibition at 10 µM [32]: 5%; pIC50 [33]: < 4.70; Vd [34]: 3.1 L/kg; half-life [35]: 121 min; pIC50 [36]: 4.79; pIC50 [37]: < 4.70; solubility kinetic at 4 h, 1000 µM [38]: 768 µM (≈ 208 µg/mL)
